Shown are actives, neighbours in structure and some others; about 9.4% of the full set was active somewhere.
L major viab: Leishmania major promastigote growth inhibition; Leishmania major promastigotes, resazurin fluorescence viability; inhibition, % at 10 µM; 200,000 tested, 9% active; AID 1063; in the data active = inhibition above about 50%;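 also: promastigotes grown with compound for 44 hours at 28 °C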
CSC inhib: cancer stem cell inhibition. cancer stem cell-like cells viability, luminescence. inhibition, % at 7.5 µM. 300,000 tested, 1.1% active; in the data active = inhibition above about 75%; tested in HMLE shEcad cells
Mdm2 MdmX PPI: human Mdm2/MdmX binding inhibition; SaOS-2 split-luciferase Mdm2/MdmX complementation, luminescence; inhibition, % at 8 µM; 330,000 tested, 3% active; O15151+Q00987; AID 485346;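 active = inhibition of at least 50% at 8 µM in the primary screen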
Target sequence (O15151 whole entry, looked up): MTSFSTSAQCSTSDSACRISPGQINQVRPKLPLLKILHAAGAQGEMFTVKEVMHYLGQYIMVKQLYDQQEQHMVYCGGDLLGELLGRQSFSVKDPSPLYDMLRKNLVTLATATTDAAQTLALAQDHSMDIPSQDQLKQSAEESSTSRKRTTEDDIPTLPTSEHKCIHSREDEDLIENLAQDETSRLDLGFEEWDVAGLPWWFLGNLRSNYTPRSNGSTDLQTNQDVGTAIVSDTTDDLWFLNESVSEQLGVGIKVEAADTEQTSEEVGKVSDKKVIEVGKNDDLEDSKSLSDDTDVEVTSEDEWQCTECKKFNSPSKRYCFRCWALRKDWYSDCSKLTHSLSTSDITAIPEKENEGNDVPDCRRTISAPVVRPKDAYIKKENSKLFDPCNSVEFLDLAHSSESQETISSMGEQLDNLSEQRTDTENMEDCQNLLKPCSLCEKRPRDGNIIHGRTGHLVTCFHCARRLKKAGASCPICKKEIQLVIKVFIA
Target sequence (Q00987 whole entry, looked up): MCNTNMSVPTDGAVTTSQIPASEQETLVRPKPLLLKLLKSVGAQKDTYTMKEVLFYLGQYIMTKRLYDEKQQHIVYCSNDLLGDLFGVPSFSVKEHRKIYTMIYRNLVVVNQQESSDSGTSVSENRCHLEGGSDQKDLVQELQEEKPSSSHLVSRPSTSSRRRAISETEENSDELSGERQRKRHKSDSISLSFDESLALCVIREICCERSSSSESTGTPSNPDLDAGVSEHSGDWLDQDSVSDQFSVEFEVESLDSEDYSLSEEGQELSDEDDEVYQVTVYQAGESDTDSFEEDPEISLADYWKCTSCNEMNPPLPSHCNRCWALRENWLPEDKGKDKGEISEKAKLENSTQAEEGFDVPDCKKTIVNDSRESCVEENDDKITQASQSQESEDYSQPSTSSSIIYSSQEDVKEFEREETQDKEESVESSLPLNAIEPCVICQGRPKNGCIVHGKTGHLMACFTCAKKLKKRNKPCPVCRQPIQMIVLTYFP
T cruzi inh: T. cruzi replication inhibition. inhibition, % (no concentration beside the values). 300,000 tested, 1.4% active. T. cruzi beta-gal in NIH3T3, luminescence, 90 h;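 active = mean inhibition across valid replicates above about 55%, limit read from the data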;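 also: signal also drops with host cell toxicity which is not excluded here; 0% = plate median of DMSO wells and 100% = zero luminescence signal; higher percent means less beta-gal luminescence so fewer parasites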
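Incubation – ≥90 h infection period, 3 h prior cell attachment · System – NIH/3T3 fibroblasts plus reporter T. cruzi · Doses – compound pinned at 50 nL/well, DMSO · Read-out basis – percent inhibition of parasite-derived β-gal signal · Signal – luminescent β-galactosidase signal after 60 min lysis · Also added – 5000 T. cruzi trypomastigotes/well · Medium – Low-serum DMEM with 2% FBS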
SKKanGAS inh: inhibitors of SKKanGAS S. pyogenes growth in kanamycin (SK-promoter or general growth effect) | BacTiter-Glo, 6 h | inhibition, % at 7.5 µM | 300,000 tested, 1.3% active;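 active = mean replicate score, as percent of positive control median, at least 50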;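 also: strain carries kanamycin resistance gene driven by streptokinase promoter and grows in 40 µg/ml kanamycin; loss of luminescence reflects streptokinase promoter inhibition or plain growth inhibition; 0% = median of DMSO wells and 100% = positive control at its reference dose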
Beta apoptosis: beta cell apoptosis inhibition; AID 435005; INS-1E cytokine-induced death, ATP luminescence, 48 h; percent of positive-control rescue, neutral wells zero; protection from apoptosis, % (concentration not given with the values); 300,000 tested, 0.8% active;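 active = Every replicate reaches about 75%, or at least half do and their mean reaches it too, limit read from the data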;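 also: 0% = cytokine-treated negative control wells and 100% = positive control rescue; higher means more ATP so stronger rescue from cytokine killing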
Starred values were filed as active, the others as inactive; ? = inconclusive; / = not tested or not shown; + = active, no number.

SMILES	L major viab	CSC inhib	Mdm2 MdmX PPI	T cruzi inh	SKKanGAS inh	Beta apoptosis
CCN(CC)CCOC(=O)c1ccc(N/C=C(/C#N)c2nc(-c3ccc(OC)c(OC)c3)cs2)cc1	/	2	13	48	34	44
CN(CC(=O)Nc1ccc(S(=O)(=O)N2CCCC2)cc1)Cc1ccc(Cl)cc1	17	9	-14	57*	6	-5
NS(=O)(=O)c1ccc(N/N=C2/CCCCC2C2CCCCC2)c([N+](=O)[O-])c1 (stereo unspecified)	23	+	38	40	77*	76*
CC(NC(=O)c1ccc([N+](=O)[O-])o1)C12CC3CC(CC(C3)C1)C2 (stereo unspecified)	/	97*	44	51	57*	/
COc1ccccc1N1CCN(C(=O)/C=C/c2cccc([N+](=O)[O-])c2)CC1	/	-3	14	7	-5	1
CCO[C@@H]1OC(C(=O)N2CCN(Cc3ccc4c(c3)OCO4)CC2)=C[C@H](c2ccc3c(c2)OCO3)[C@H]1CCCO	-1	10	25	31	-1	9
FC(F)(F)c1cccc(NC(=S)NCCN2CCOCC2)c1	40	-13	-5	-16	-14	2
O=C1C2CC=CCC2C(=O)N1c1ccc(NCCc2ccccc2)c([N+](=O)[O-])c1 (stereo unspecified)	5	80*	-4	20	-9	-11
c1ccc(-c2ccccc2OCCCN2CCCC2)cc1	48	-1	-8	10	3	-1
Cc1cccc(C)c1NC(=O)C1CCCN1S(=O)(=O)c1ccc2c(c1)n(C)c(=O)c(=O)n2C (stereo unspecified)	/	-4	15	-2	-3	2
CC1CCCCN1CC(=O)Nc1ccc(Oc2ccccc2)cc1 (stereo unspecified)	96*	63	-12	14	2	/
CN1CCN(S(=O)(=O)c2ccc(N3CCN(S(=O)(=O)/C=C/c4ccccc4)CC3)nc2)CC1	36	68	-18	2	0	0
O=C(NCc1ccco1)c1cc2cc3ccc(Cl)cc3nc2o1	5	25	34	8	-2	1
COC(=O)C1CCN(CC(=O)Nc2cc(Cl)ccc2OC)CC1	1	/	33	55*	-14	1
Cc1noc(C)c1COc1cccc(C(=O)NCc2cccc(Cl)c2)c1	73*	-26	20	9	-6	9
Cc1ccc(O)c(N=Cc2sc3ccccc3c2Cl)c1	22	2	27	-16	-5	-3
Cc1cccc(NC(=O)c2ccc(COc3ccc(Cl)cc3Cl)o2)n1	5	104*	20	14	5	-7
CCCOc1ccc(/C=C2\SC(N)=NC2=O)cc1OC	/	-2	20	2	8	1
COc1ccc(-c2n[nH]c3c2C(c2ccc(OC)c(OC)c2)N(c2ccccc2)C3=O)cc1 (stereo unspecified)	97*	/	-4	15	9	14
CC(C)c1ccc2oc(-c3cc(N)ccc3O)nc2c1	-3	15	35	60*	-3	14
O=C(c1ccco1)N1CCN(C(c2cccs2)c2nnnn2C2CCCCC2)CC1 (stereo unspecified)	60*	11	-39	31	-4	3
Cc1onc(-c2ccccc2)c1C(=O)NNC(=S)NC(=O)/C=C/c1cccs1	-2	26	14	-1	95*	16
COc1ccc(-c2oc(=O)c3cc(OC)c(OC)cc3c2C#CC2(O)CCCCC2)cc1	/	5	25	/	/	-6
COc1ccc(/C=C/C(=O)c2c(C)nc3ccccn23)cc1	33	-6	-44	52	51*	/
CCC(c1nnnn1Cc1ccc(F)cc1)N1CCN(C2CCCCC2)CC1 (stereo unspecified)	31	/	0	9	0	-1
SMILES	L major viab	CSC inhib	Mdm2 MdmX PPI	T cruzi inh	SKKanGAS inh	Beta apoptosis
CCOc1nc2cnccc2n(CC(=O)Nc2ccccc2C(=O)OC)c1=O	/	-10	13	5	17	-5
CO/N=C(\C(=O)N[C@@H]1C(=O)N2C(C(=O)O)=C(COC(N)=O)CS[C@H]12)c1ccco1	-3	-7	15	-13	102*	-10
COc1cc(/C=N\NC(=O)c2ccc(Cn3cc(Br)c([N+](=O)[O-])n3)o2)cc(OC)c1O	36	13	-19	52	?	6
CC(C)(C)c1ccc(OCCNC(=S)NC(=O)c2cccnc2)cc1	53*	20	-4	22	4	4
COc1ccc(/C=N/NC(=O)CN(Cc2ccccc2)S(=O)(=O)c2ccc3c(c2)OCCO3)cc1	90*	5	-28	-4	14	-6
C=CCc1ccc(OCC(O)CN2CCN(c3ccccc3OC)CC2)c(OC)c1 (stereo unspecified)	/	4	9	14	-1	0
CN1CCN(S(=O)(=O)c2ccc(-c3ccccc3)cc2)CC1	86*	/	-22	5	4	-7
COc1ccc(CCNC(=O)c2cc(-c3ccncc3)nc3c(Cl)cccc23)cc1OC	51*	-9	22	33	5	2
Cc1ccc(OCc2cc(C(=O)N3CCc4sccc4C3)no2)cc1C	/	12	9	6	12	-14
CCOC(=O)c1c(C)n(C)c2cc(Br)c(C(=O)OC)cc12	1	-5	9	-2	2	2
Cc1oc2ccc(NS(=O)(=O)c3cccc4cccnc34)cc2c1C(=O)OC(C)C	9	28	-9	4	2	9
COc1ccccc1CN(Cc1nc2ccccc2c(=O)[nH]1)C(=O)Nc1cccc(C)c1	86*	6	17	15	3	7
CC1CCC(NC(=O)CNC(=O)Cc2cccc3ccccc23)CC1 (stereo unspecified)	/	-5	6	0	-2	-6
N#CC1=C(N)OC2=C(CC/C2=C\c2ccccc2)C1c1ccccc1 (stereo unspecified)	101*	3	41	-6	13	5
Cc1ccc(S(=O)(=O)N2CCCCC2)cc1NC(=O)COc1ccccc1F	5	-15	21	0	-6	6
Cc1ccc(S(=O)(=O)NCCC(c2ccccc2)c2ccco2)cc1 (stereo unspecified)	-2	13	-21	2	14	-1
O=C(c1ccc(CSc2nc3ccncc3[nH]2)cc1)N1CCN(c2cccc(Cl)c2)CC1	33	8	39	55*	12	66
O=S(=O)(c1ccccc1)c1nc(Nc2ccccc2N2CCOCC2)sc1Cl	56*	/	2	29	9	/
CC(=O)c1cccc(OCc2cc(C(=O)N3C[C@@H](C)O[C@@H](C)C3)no2)c1	/	-10	-30	-8	-1	0
Cc1ccnc(SCCn2c(N3CC(C)OC(C)C3)nc3c2c(=O)n(C)c(=O)n3C)n1 (stereo unspecified)	-2	-21	-10	-6	-25	1
COc1cc(/C=N/Nc2nc(N3CCCC3)nc(N3CCCC3)n2)ccc1O	97*	-4	-3	-5	6	-8
Cc1ccc(C)c(Cn2ncc3ccccc32)c1	/	-19	-20	-8	6	-2

Screening results: PubChem BioAssay, several laboratories
